High-throughput results (PubChem)
Shown is part of a subset that was picked to be rich in hits.
Fibroblast inh – blocks proliferation of human lung fibroblasts; LL 47 human lung fibroblast viability, ATP luminescence; hits give low values; viability, % at 10 µM; 1.1% of 85,000 active; AID 719;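 active = viability at or below 50% in the single dose screen; inactive = viability above 50%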;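 note: compound exposure lasted 72 h before the ATP readout; 100% = median luminescence of untreated cell-only wells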
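Benchmarks: Cell-only wells, no compound | Test system: LL 47 human lung fibroblasts, passage 12 or lower | Input: 1,150 cells/well | Measured by: CellTiter-Glo luminescence measuring cellular ATP | Medium: IMEM, 15% FBS supplement | Schedule: Overnight attachment after seeding, then 72 h compound exposure at 37 °C | Doses: Compound addition at 0.1% DMSO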
HCT116 bCat-KO – beta-catenin-lacking colon tumor cell growth suppression; 1.5% of 140,000 active; AID 818; HCT116 beta-catenin knockout viability, CellTiter-Glo, 60 h; hits give low values; viability, % at 10 µM;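 active = viability at or under a set limit, the compound median less 4 SD, cut at about 6% in these data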;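 note: 0% = Hyamine 1622 control at 20 µM and 100% = untreated cell control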
HUVEC prolif 384 – blocks proliferation of human endothelial cells | HUVEC proliferation, CellTiter-Glo luminescence, 72 h; hits give low values | 1.1% of 86,000 active | viability, % at 10 µM (by protocol);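 active = viability at or below 30%; inactive = viability above 30%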;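 note: 100% = median luminescence of DMSO-only cell control wells on each plate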
H69AR growth 86K – growth inhibitors of human H69AR lung tumor cells; viability, % at 10 µM; 6% of 85,000 active; H69AR lung tumor viability, ATP luminescence, 72 h; hits give low values;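 active = viability at or below 40%; inactive = viability above 40%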;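 note: multidrug resistant small cell line overexpressing MRP-1 efflux transporter; 100% = mean luminescence of untreated control wells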
HCT116 PTEN-null – PTEN-deleted cell growth suppression; viability, % at 10 µM; 1.2% of 140,000 active; HCT116 PTEN-null viability, CellTiter-Glo, 60 h; hits give low values;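 active = viability at or below a set limit, 4 SD under the median of all tested compounds, cut at about 3.7% in these data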;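 note: PTEN knockout HCT116 line with beta catenin targeted HCT116 as companion control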
Active calls of the source: *; . = no result given.

SMILES	Fibroblast inh	HCT116 bCat-KO	HUVEC prolif 384	H69AR growth 86K	HCT116 PTEN-null
NNC(=O)CSc1cccc2cccnc12	.	92	.	.	102
O=C1C(Cl)=C(N2CCOCC2)C(=O)N1c1ccccc1Cl	.	97	101	28*	91
Cc1ccccc1-n1c(SCC(=O)NCc2cccs2)nc2ccccc2c1=O	.	88	.	.	82
Cn1c(=S)[nH]c2[nH]c(=O)cnc2c1=O	.	94	.	.	109
COC(=O)/C=C1/S/C(=N/N=C/c2ccc(N(C)C)cc2)NC1=O	.	82	.	.	93
N#C/C(=C/c1ccc(-c2ccc(S(N)(=O)=O)cc2)o1)c1nc2ccccc2s1	.	1.5*	.	.	1.8*
CN1CC2=Cc3ccccc3OC23Oc2ccccc2C=C3C1	78	10	31	21*	35
CC1C/C(=C\c2cccnc2)C(=O)/C(=C/c2cccnc2)C1 (stereo unspecified)	.	2.7*	.	.	2.1*
C/C(=N\NC(=O)c1cccc(Cl)c1)C1C(=O)c2ccccc2C1=O	.	72	.	.	61
CC(C)(CNC(=O)c1ccc([N+](=O)[O-])c(Cl)c1)CNC(=O)c1ccc([N+](=O)[O-])c(Cl)c1	.	2.0*	.	.	2.1*
Cc1ccc(Cn2c(=O)n(CCC(=O)NCc3ccc4c(c3)OCO4)c(=O)c3ccccc32)cc1	102	93	95	99	91
O=C1c2[nH]nc(-c3ccccc3O)c2C(c2ccccc2)N1Cc1ccco1 (stereo unspecified)	91	81	91	.	76
COc1ccc(Nc2ncc3c(n2)CC(c2ccccc2)CC3=O)cc1 (stereo unspecified)	102	75	109	61	88
CCCCCOP(=O)(OCCCCC)C1(NS(=O)(=O)c2ccccc2)C=CC(=O)c2ccccc21 (stereo unspecified)	87	85	61	19*	70
COc1ccc2c(c1)c1nc3ccccc3nc1n2CC(=O)OC(C)C	39*	2.3*	57	18*	3.7*
O=C(Nc1ccccc1C(F)(F)F)N1CCN(c2ccc3nncn3n2)CC1	95	100	97	89	99
CCOc1cc(CNc2ccccc2SC)ccc1O	.	95	.	.	91
Nc1c(C(=O)C2CC2)sc2nc(-c3cccs3)cc(C(F)(F)F)c12	101	34	32	12*	25
Cc1c(NS(=O)(=O)c2ccc(N(C)C3CCCCC3)c([N+](=O)[O-])c2)c(=O)n(-c2ccccc2)n1C	.	76	.	.	77
COCCNS(=O)(=O)c1cc(C)c(C)cc1C	.	98	.	.	105
O=C(N1CCOCC1)N1CCN(CC(O)COc2ccc3ccccc3c2)CC1 (stereo unspecified)	94	90	86	94	79
Cc1c(Cl)cccc1-n1c(SCC(=O)NCc2ccccc2Cl)nnc1-c1ccncc1	94	87	86	21*	78
CC(C)(C)c1ccc(O)c(/C=N\O)c1	87	82	95	25*	81
Cc1ccc(-n2c(Cc3cccs3)nnc2SCC(=O)Nc2ccc(F)c(F)c2)cc1	4.0*	78	86	77	80
CCOc1cc(C(=O)Nc2cc(C)ccn2)cc(OCC)c1OCC	96	36	85	77	37
SMILES	Fibroblast inh	HCT116 bCat-KO	HUVEC prolif 384	H69AR growth 86K	HCT116 PTEN-null
COc1ccc(C2C(C#N)=C(N)N(c3cccnc3)C3=C2C(=O)CC(C)(C)C3)cc1OC (stereo unspecified)	.	84	.	.	87
CCOC(=O)C1=C(C)N=c2s/c(=C3\C(=O)Nc4ccccc43)c(=O)n2C1c1ccc2c(c1)OCO2 (stereo unspecified)	91	87	73	27*	91
COC(=O)/C(=C/Nc1cccc2ccccc12)[N+](=O)[O-]	92	90	74	27*	87
CCOC(=O)N1CCC(NC(=O)c2cc3cc4cc(OC)ccc4nc3o2)CC1	91	88	92	38*	79
COc1ccc(NC(=O)c2cc(-c3ccccc3)oc2C)cc1	.	101	.	.	98
Cc1cccc(C(=O)c2c[nH]cc2-c2ccccc2)c1	.	93	.	.	94
COC(=O)c1ccccc1CCC(C)=O	91	91	78	24*	100
O=C(Nc1ccc(SC(F)F)cc1)c1cccc2nc3ccccc3nc12	39*	50	26*	10*	70
COC(=O)[C@@H]1C[C@]2(OC(=O)c3ccccc3)C=CC(=O)C[C@@H]2N1C(=O)OCc1ccccc1	.	3.0*	.	.	2.5*
CCOC(=O)c1c(C)oc2c(F)c(F)c(F)c(F)c2c1=O	59	9	8.7*	.	7
O=C1c2ccccc2C(=O)c2c1ccc1c(=O)n(C3CCCCC3)[nH]c21	.	7	3.2*	36*	22
OCCN1CCN(c2nc(-c3ccccc3)nc3c2oc2ccccc23)CC1	20*	11	12*	24*	16
COc1ccc(NC(=O)C(c2ccccc2)N(C)C(=O)c2ccc(=O)[nH]c2)cc1 (stereo unspecified)	.	96	.	.	90
c1coc(CNc2ncnc3sc4c(c23)CCCCC4)c1	100	58	92	90	45
O=C(NCc1ccccn1)c1c(O)c2cccc3c2n(c1=O)CC3	104	0.9*	89	89	0.6*
CCOC(=O)C1=C(Cc2ccc(OC)cc2)C(=O)c2ccccc2C1=O	94	74	70	1.8*	80
O=C(CSc1ncnc2c1oc1ccccc12)Nc1nc2ccccc2s1	103	68	16*	13*	75
COc1ccccc1N1CCN(C(=O)c2c(-c3ccccc3Cl)noc2C)CC1	95	64	82	19*	50
Cc1cccc(NC2=Nc3ccccc3N3C2=Nc2c(c(C)nn2-c2ccccc2)C3c2ccc(O)c(O)c2)c1 (stereo unspecified)	45*	2.3*	41	1.1*	1.1*
Cc1[nH]c2ccccc2c1/C=N/NC(=O)C1CC1(c1ccccc1)c1ccccc1 (stereo unspecified)	.	2.7*	.	.	3.4*
CCN1CCN(Cc2ccc(OCc3ccccc3)cc2)CC1	93	1.0*	85	88	1.2*
Cc1cccc(NC(c2ccc(C)s2)c2ccc3ccc(C)nc3c2O)n1 (stereo unspecified)	.	2.4*	.	.	1.7*
O=C(C1=C(c2ccccc2)C(=O)c2ccccc2C1=O)c1ccccc1	.	1.5*	.	.	1.5*
CCOc1ccc2cc(C#N)c(SCC(=O)N3CCOCC3)nc2c1	98	97	111	52	100
O=C(Cn1c2ccccc2c(=O)c2ccccc21)Nc1cccc(F)c1	.	87	.	.	104
SMILES	Fibroblast inh	HCT116 bCat-KO	HUVEC prolif 384	H69AR growth 86K	HCT116 PTEN-null
COC(=O)/C=C1\C(=O)N(c2nc3ccc(OC)cc3s2)C(=S)N1c1ccc(F)cc1	.	85	.	.	78
O=C(Cn1ncc(Cl)c(Cl)c1=O)c1ccc(Cl)cc1	2.6*	1.7*	2.6*	1.4*	2.0*
CCc1ccc(S(=O)(=O)/N=C2/C=C(Sc3ncn[nH]3)C(=O)c3ccccc32)cc1	.	2.5*	.	.	3.4*
COC(=O)c1ccc(Oc2c(Cl)cccc2[N+](=O)[O-])cc1	.	95	.	.	81
NC(=O)c1oc2ccccc2c1NC(=O)c1nc2ccccc2s1	95	86	91	91	82
CCNc1nc(C)c2cc(Br)c(=O)n(CC)c2n1	37*	61	38	58	56
CS(=O)(=O)N1N=C(c2ccco2)CC1c1ccc(Cl)cc1 (stereo unspecified)	.	102	.	.	93
